{"source": "paper PMC6764274", "about": "(Chemical Science, 2019)", "key": {"[1]": {"tested_on": "HMLER cells", "experiment": "MTT cytotoxicity assay, bulk breast cancer cells", "format": "cell-based", "conditions": "read-out: HMLER IC50/nM"}, "[2]": {"tested_on": "HMLER-shEcad cells", "experiment": "MTT cytotoxicity assay, breast CSC-enriched cells", "format": "cell-based", "conditions": "read-out: HMLER-shEcad IC50/nM"}, "[3]": {"tested_on": "HMLER-shEcad mammospheres", "conditions": "cited from earlier work"}, "[4]": {"tested_on": "HMLER-shEcad mammospheres", "experiment": "Mammosphere formation inhibition", "format": "cell-based", "conditions": "IC20 value for 5 days", "how_it_was_run": "(§1)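 HMLER-shEcad or MCF10A cells were grown as mammospheres/spheroids with test compound at its IC20 for 5 days. Spheres were assessed by inverted microscope with bright-field imaging (×20), and formation was quantified against untreated cells. SD, Student t-test.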"}, "[5]": {"tested_on": "HMLER-shEcad cells", "conditions": "read-out: HMLER-shEcad IC50/nM; 72 h incubation; cited from earlier work"}, "[6]": {"tested_on": "MCF10A spheroids", "experiment": "Non-tumorigenic spheroid formation inhibition", "format": "cell-based", "conditions": "IC20 value for 5 days", "how_it_was_run": "as §1"}, "[7]": {"tested_on": "MCF10A spheroids", "experiment": "Non-tumorigenic spheroid viability", "format": "cell-based", "conditions": "Homo sapiens, MCF-10A, read-out: IC50, MCF10A spheroid viability"}, "[8]": {"conditions": "72 h incubation, mean of three independent experiments ± SD"}}, "note": "Like-named read-outs stand apart in the source and are kept apart here.", "data": [{"compound": "Cc1cnc2c(ccc3c(C)c(C)cnc32)c1C", "note": "[3,4,7,8-Tetramethyl-1,10-phenanthroline]", "values": [{"measurement": "IC50", "setting": "[1]; 72 h", "result": "785 ± 10", "unit": "nM"}, {"measurement": "IC50", "setting": "[2]; 72 h", "result": "720 ± 84", "unit": "nM"}]}, {"compound": "[Cl][Mn][Cl]", "note": "[MnCl2·4H2O]", "values": [{"measurement": "IC50", "setting": "[2]; [8]", "result": "7760 ± 318", "unit": "nM"}]}, {"compound": "O=C(O)Cc1ccccc1Nc1c(Cl)cccc1Cl", "note": "[Diclofenac]", "values": [{"measurement": "effect on number or size of HMLER-shEcad mammospheres formed", "setting": "[3]", "result": "does not significantly affect"}]}, {"compound": "Cc1cnc2c(ccc3c(C)c(C)cnc32)c1C.[Cl][Mn][Cl]", "note": "[Mn(3,4,7,8-tetramethyl-1,10-phenanthroline)Cl2]", "values": [{"measurement": "IC50", "setting": "[1]; [8]", "result": "163 ± 21", "unit": "nM"}, {"measurement": "IC50", "setting": "[2]; [8]", "result": "170 ± 14", "unit": "nM"}]}, {"compound": "N.N.[Cl][Pt][Cl]", "note": "[Cisplatin]", "values": [{"measurement": "IC50", "setting": "[1]; [8]", "result": "2565 ± 21", "unit": "nM"}, {"measurement": "IC50", "setting": "[2]; [8]", "result": "5640 ± 304", "unit": "nM"}]}, {"compound": "CC[C@@H](C(=O)[C@@H](C)[C@@H](O)[C@H](C)[C@@H]1O[C@@H]([C@@H](CC)C(=O)O)CC[C@@H]1C)[C@H]1O[C@]2(C=C[C@@H](O)[C@]3(CC[C@@](C)([C@H]4CC[C@](O)(CC)[C@H](C)O4)O3)O2)[C@H](C)C[C@@H]1C", "note": "[Salinomycin]", "values": [{"measurement": "decrease in number of HMLER-shEcad mammospheres formed compared to the untreated control", "setting": "[4]", "result": 53, "unit": "%"}, {"measurement": "IC50", "setting": "[5]", "result": "4200 ± 400", "unit": "nM"}, {"measurement": "decrease in number of MCF10A spheroids formed", "setting": "[6]", "result": 40, "unit": "%"}, {"measurement": "IC50", "setting": "[7]", "result": "14.9 ± 0.5", "unit": "µM"}]}]}
